Assay results from ChEMBL document CHEMBL4118145, “Structure-activity relationship investigation of Phe-Arg mimetic region of human glutaminyl cyclase inhibitors” (Bioorg Med Chem, 2018).

Columns and labels:
HT-22 = experiment: Cytotoxicity against mouse HT22 cells assessed as decrease in cell viability at 10 uM by MTT assay relative to control; assay type: cell-based; settings: ht-22, 10 µM
Method in brief: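 HT-22 immortalized hippocampal neuronal cells incubated with compound at 10 μM; viability read by MTT assay and expressed as % of control.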

Mus musculus = experiment: In vivo inhibition of glutaminyl cyclase in ICR mouse brain extract assessed as decrease in levels of human pyroglutamyl-beta-amyloid (1 to 40) containing N-terminal pyroglutamte at position 3 at 25 mg/kg, icv measured next day by sandwich ELISA relative to control; assay type: functional; settings: central
Method in brief: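 Male ICR mice (25 g, n = 4) received icv injection of human Aβ3-40 (5 μL of 1 μg/μL in PBS, 5 µg) into deep cortical/hippocampal tissue via stereotaxic frame, then compound at 25 mg/kg icv. Brain extracts taken next day; Aβ N3pE-40 quantified by sandwich ELISA, expressed as % inhibition versus vehicle control.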

hERG (KCNH2) = hERG (KCNH2) (Homo sapiens, UniProt Q12809); experiment: Inhibition of human ERG at 10 uM relative to control
Chain of hERG (KCNH2) (Q12809 whole entry): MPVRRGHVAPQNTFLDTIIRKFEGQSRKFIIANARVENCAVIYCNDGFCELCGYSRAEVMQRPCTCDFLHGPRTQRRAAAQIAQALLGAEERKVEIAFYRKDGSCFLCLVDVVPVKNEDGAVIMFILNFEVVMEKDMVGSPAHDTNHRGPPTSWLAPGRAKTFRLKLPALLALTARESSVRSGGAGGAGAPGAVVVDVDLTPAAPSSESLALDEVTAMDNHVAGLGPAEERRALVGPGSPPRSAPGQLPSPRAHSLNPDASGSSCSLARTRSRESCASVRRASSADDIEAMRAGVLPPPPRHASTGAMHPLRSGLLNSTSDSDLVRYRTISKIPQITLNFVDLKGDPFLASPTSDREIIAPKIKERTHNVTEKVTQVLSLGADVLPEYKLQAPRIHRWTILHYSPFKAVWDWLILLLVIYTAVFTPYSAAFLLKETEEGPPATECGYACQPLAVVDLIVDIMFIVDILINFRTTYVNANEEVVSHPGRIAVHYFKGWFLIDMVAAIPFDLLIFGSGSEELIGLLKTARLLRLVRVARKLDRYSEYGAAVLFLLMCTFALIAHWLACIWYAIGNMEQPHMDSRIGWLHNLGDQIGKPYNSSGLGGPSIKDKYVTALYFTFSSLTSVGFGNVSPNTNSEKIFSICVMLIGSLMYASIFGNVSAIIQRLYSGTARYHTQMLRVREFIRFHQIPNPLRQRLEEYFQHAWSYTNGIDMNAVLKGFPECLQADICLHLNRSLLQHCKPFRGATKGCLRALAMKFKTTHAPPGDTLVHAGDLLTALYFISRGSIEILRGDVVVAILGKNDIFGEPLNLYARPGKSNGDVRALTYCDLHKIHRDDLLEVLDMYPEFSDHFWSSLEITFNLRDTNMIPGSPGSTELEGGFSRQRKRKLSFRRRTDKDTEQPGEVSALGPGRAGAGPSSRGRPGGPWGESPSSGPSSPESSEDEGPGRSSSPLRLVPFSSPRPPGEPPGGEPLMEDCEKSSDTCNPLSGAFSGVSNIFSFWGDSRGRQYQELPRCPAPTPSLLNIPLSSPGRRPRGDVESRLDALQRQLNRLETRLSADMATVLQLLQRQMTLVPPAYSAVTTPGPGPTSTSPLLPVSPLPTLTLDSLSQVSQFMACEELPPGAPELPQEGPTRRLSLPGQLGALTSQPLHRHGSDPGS
Method in brief: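 hERG channel blocking tested at 10 μM, reported as % inhibition.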

Structure (SMILES) | Activity (HT-22) [%] | inhibition in vivo at 25 mg/kg (Mus musculus) [%] | inhibition at 10 µM (hERG (KCNH2)) [%]
COc1ccc(NC(=S)NCCCn2cncc2C)cc1OCCN | 100 | 35.3 | 15.3
Cc1cncn1CCCNC(=S)Nc1ccc(/C=C/C(=O)N2CCN(CCN)CC2)cc1 | 100 | 22.9 | 7.2
COc1ccc(NC(=S)NCCCn2cncc2C)cc1OCCCCN | 100 | 36.6 | 2.8
COc1ccc(NC(=S)NCCCn2cncc2C)cc1OCCCC1CCNCC1 | 100 | 5.5 | 25.6
COc1ccc(NC(=S)NCCCn2cncc2C)cc1OCCCN | 100 | 12.8 | 8.8
COc1ccc(NC(=S)NCCCn2cncc2C)cc1OCCCCC1CCNCC1 | 100 | 14.4 | 35.1
COc1ccc(NC(=S)NCCCn2cncc2C)cc1OCCC1CCNCC1 | 100 | 1.8 | 14.9
Cc1cncn1CCCNC(=S)Nc1ccc(OCC(=O)NC2CCN(CCN)CC2)cc1 | 100 | – | 19.9
